Laboratory results reported in ChEMBL document CHEMBL1121685, “Development of new mitomycin C and porfiromycin analogues” (J Med Chem, 1981).

What was measured:
Mus musculus [1] = assay: Effect of compound on total white blood cell count in BDG1 male mice, after intraperitoneal administration at a dose of 5.03 mg/kg on day 5; assay type: functional
In short: (§1)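 Single ip dose given on day 0 to BDG₁ male mice. Total white blood cell count measured on days 3, 5 and 7, expressed as % change from control. Highest dose was at the LD₅₀, or at twice the optimal dose where so footnoted. Significance reported at p ≤ 0.05 and p ≤ 0.01. D marks death of one or more mice.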

Mus musculus [2] = assay: Effect of compound on total white blood cell count in BDG1 male mice, after intraperitoneal administration at a dose of 3.77 mg/kg on day 5; assay type: functional
In short: (§2)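 Single ip dose given on day 0 to BDG1 male mice over a descending dose series. Total white blood cell count is expressed as % change from untreated control on days 3, 5 and 7. Significance is flagged at p ≤ 0.05 and p ≤ 0.01.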

Mus musculus [3] = assay: Minimum effective dose that show activity against P-388 murine leukemia cells in CDF1 female mice, after intraperitoneal administration (optimal dose is 3.2 mg/kg); assay type: functional; settings: P388, ip, read-out: MED
In short: (§3)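 10⁶ P-388 ascites cells implanted ip in CDF₁ female mice. Six mice per dose, 10 saline-injected controls, and a concurrent mitomycin C reference group. %T/C = median survival time of treated/control × 100. MED is the lowest dose giving %T/C > 125. Therapeutic ratio = optimal dose/MED.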

Mus musculus [4] = assay: Effect of compound on total white blood cell count in BDG1 male mice, after intraperitoneal administration at a dose of 5.03 mg/kg on day 7; assay type: functional; in short: as §1
Mus musculus [5] = assay: Antitumor activity against P-388 murine leukemia cells in CDF1 female mice after intraperitoneal administration at the specified optimal dose of 3.2 mg/kg; assay type: functional
Mus musculus [6] = assay: Effect of compound on total white blood cell count in BDG1 male mice, after intraperitoneal administration at a dose of 3.77 mg/kg on day 3; assay type: functional; in short: as §2
Mus musculus [7] = assay: Effect of compound on total white blood cell count in BDG1 male mice, after intraperitoneal administration at a dose of 2.83 mg/kg on day 7; assay type: functional; in short: as §2
[8] = Therapeutic ratio is expressed as ratio of optimal dose and minimum effective dose; assay type: ADME; settings: mouse; read-out: TR; in short: as §3
Mus musculus [9] = assay: Effect of compound on total white blood cell count in BDG1 male mice, after intraperitoneal administration at a dose of 2.83 mg/kg on day 5; assay type: functional; in short: as §2
Mus musculus [10] = assay: Effect of compound on total white blood cell count in BDG1 male mice, after intraperitoneal administration at a dose of 6.7 mg/kg on day 3; assay type: functional; in short: as §1
Mus musculus [11] = assay: Effect of compound on total white blood cell count in BDG1 male mice, after intraperitoneal administration at a dose of 5.03 mg/kg on day 3; assay type: functional; in short: as §1
Mus musculus [12] = assay: Effect of compound on total white blood cell count in BDG1 male mice, after intraperitoneal administration at a dose of 3.77 mg/kg on day 7; assay type: functional; in short: as §2
Mus musculus [13] = assay: Effect of compound on total white blood cell count in BDG1 male mice, after intraperitoneal administration of a compound of 2.83 mg/kg on day 3; assay type: functional
Mus musculus [14] = assay: Effect of compound on total white blood cell count in BDG1 male mice, after intraperitoneal administration at a dose of 6.7 mg/kg on day 7; assay type: functional; in short: as §1
Mus musculus [15] = assay: Effect of compound on total white blood cell count in BDG1 male mice, after intraperitoneal administration at a dose of 6.7 mg/kg on day 5; assay type: functional; in short: as §1
Mus musculus [16] = assay: Effect of compound on total white blood cell count in BDG1 male mice, after intraperitoneal administration at a dose of 7.4 mg/kg on day 5; assay type: functional; in short: as §1
Mus musculus [17] = assay: Effect of compound on total white blood cell count in BDG1 male mice, after intraperitoneal administration at a dose of 5.5 mg/kg on day 3; assay type: functional; in short: as §1
Mus musculus [18] = species on record: Mus musculus; assay: Half-wave potential produced by the compound at their optimal dose; assay type: functional; parameters: unit not given here
Mus musculus [19] = assay: Effect of compound on total white blood cell count in BDG1 male mice, after intraperitoneal administration at a dose of 5.5 mg/kg on day 7; assay type: functional; in short: as §1
Mus musculus [20] = assay: Effect of compound on total white blood cell count in BDG1 male mice, after intraperitoneal administration at a dose of 9.8 mg/kg on day 7; assay type: functional; in short: as §1
Mus musculus [21] = assay: Effect of compound on total white blood cell count in BDG1 male mice, after intraperitoneal administration at a dose of 9.8 mg/kg on day 3; assay type: functional; in short: as §1
Mus musculus [22] = assay: Effect of compound on total white blood cell count in BDG1 male mice, after intraperitoneal administration at a dose of 7.4 mg/kg on day 3; assay type: functional; in short: as §1
Mus musculus [23] = assay: Effect of compound on total white blood cell count in BDG1 male mice, after intraperitoneal administration at a dose of 5.5 mg/kg on day 5; assay type: functional; in short: as §1
Mus musculus [24] = assay: Effect of compound on total white blood cell count in BDG1 male mice, after intraperitoneal administration at a dose of 7.4 mg/kg on day 7; assay type: functional; in short: as §1
Mus musculus [25] = assay: Effect of compound on total white blood cell count in BDG1 male mice, after intraperitoneal administration at a dose of 9.8 mg/kg on day 5; assay type: functional; in short: as §1
Mus musculus [26] = species on record: Mus musculus; assay: Degree of leukopenia produced by compound is assessed form Percent change in white cells on days 5; assay type: functional
In short: (§4)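 BDG₁ male mice received a single ip dose on day 0. The dose series topped out at the LD₅₀ level, or at twice the optimal dose for some agents. Total white blood cell count was taken on days 3, 5 and 7 and expressed as % change from untreated controls. Significance was set at p ≤ 0.05 or p ≤ 0.01.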

Mus musculus [27] = assay: Effect of compound on total white blood cell count in BDG1 male mice, after intraperitoneal administration at a dose of 2.25 mg/kg on day 7; assay type: functional; in short: as §2
Mus musculus [28] = assay: Effect of compound on total white blood cell count in BDG1 male mice, after intraperitoneal administration at a dose of 1.69 mg/kg on day 3; assay type: functional; in short: as §4
Mus musculus [29] = assay: Effect of compound on total white blood cell count in BDG1 male mice, after intraperitoneal administration at a dose of 1.27 mg/kg on day 5; assay type: functional; in short: as §4
Mus musculus [30] = assay: Effect of compound on total white blood cell count in BDG1 male mice, after intraperitoneal administration at a dose of 1.27 mg/kg on day 7; assay type: functional; in short: as §4
Mus musculus [31] = assay: Effect of compound on total white blood cell count in BDG1 male mice, after intraperitoneal administration at a dose of 3 mg/kg on day 5; assay type: functional; in short: as §2
Mus musculus [32] = assay: Effect of compound on total white blood cell count in BDG1 male mice, after intraperitoneal administration at a dose of 1.69 mg/kg on day 5; assay type: functional; in short: as §4
Mus musculus [33] = assay: Effect of compound on total white blood cell count in BDG1 male mice, after intraperitoneal administration at a dose of 3 mg/kg on day 7; assay type: functional; in short: as §2
Mus musculus [34] = assay: Effect of compound on total white blood cell count in BDG1 male mice, after intraperitoneal administration at a dose of 3 mg/kg on day 3; assay type: functional; in short: as §2
Mus musculus [35] = assay: Effect of compound on total white blood cell count in BDG1 male mice, after intraperitoneal administration at a dose of 1.27 mg/kg on day 3; assay type: functional; in short: as §4
Mus musculus [36] = assay: Effect of compound on total white blood cell count in BDG1 male mice, after intraperitoneal administration at a dose of 2.25 mg/kg on day 5; assay type: functional; in short: as §2
Mus musculus [37] = assay: Effect of compound on total white blood cell count in BDG1 male mice, after intraperitoneal administration at a dose of 1.69 mg/kg on day 7; assay type: functional; in short: as §4
Mus musculus [38] = species on record: Mus musculus; assay: Degree of leukopenia produced by compound is assessed form Percent change in white cells on day 3; assay type: functional; in short: as §4
Mus musculus [39] = assay: Effect of compound on total white blood cell count in BDG1 male mice, after intraperitoneal administration at a dose of 2.25 mg/kg on day 3; assay type: functional; in short: as §2
Mus musculus [40] = assay: Effect of compound on total white blood cell count in BDG1 male mice, after intraperitoneal administration at a dose of 44.25 mg/kg on day 3; assay type: functional; in short: as §1
Mus musculus [41] = assay: Effect of compound on total white blood cell count in BDG1 male mice, after intraperitoneal administration at a dose of 59.0 mg/kg on day 5; assay type: functional; in short: as §1
Mus musculus [42] = assay: Effect of compound on total white blood cell count in BDG1 male mice, after intraperitoneal administration at a dose of 59.0 mg/kg on day 3; assay type: functional; in short: as §1
Mus musculus [43] = assay: Effect of compound on total white blood cell count in BDG1 male mice, after intraperitoneal administration at a dose of 44.25 mg/kg on day 5; assay type: functional; in short: as §1
Mus musculus [44] = assay: Minimum effective dose that show activity against P-388 murine leukemia cells in CDF1 female mice, after intraperitoneal administration (optimal dose is 25.6 mg/kg); assay type: functional; settings: P388, ip, read-out: MED; in short: as §3
Mus musculus [45] = assay: Antitumor activity against P-388 murine leukemia cells in CDF1 female mice after intraperitoneal administration at the specified optimal dose of 25.6 mg/kg; assay type: functional
Mus musculus [46] = assay: Effect of compound on total white blood cell count in BDG1 male mice, after intraperitoneal administration at a dose of 59.0 mg/kg on day 7; assay type: functional; in short: as §1
Mus musculus [47] = assay: Effect of compound on total white blood cell count in BDG1 male mice, after intraperitoneal administration at a dose of 33.18 mg/kg on day 3; assay type: functional; in short: as §2
Mus musculus [48] = assay: Effect of compound on total white blood cell count in BDG1 male mice, after intraperitoneal administration at a dose of 44.25 mg/kg on day 7; assay type: functional; in short: as §1
Mus musculus [49] = assay: Effect of compound on total white blood cell count in BDG1 male mice, after intraperitoneal administration at a dose of 33.18 mg/kg on day 7; assay type: functional; in short: as §2
Mus musculus [50] = assay: Effect of compound on total white blood cell count in BDG1 male mice, after intraperitoneal administration at a dose of 33.18 mg/kg on day 5; assay type: functional; in short: as §2

COC12[C@@H](COC(N)=O)C3=C(C(=O)C(C)=C(N4CC4C)C3=O)N1C[C@@H]1[C@H]2N1C (stereo partly drawn)
Change (Mus musculus [1]): -44% | Change (Mus musculus [2]): -25% | minimal effective dose (Mus musculus [3]): 0.4 mg/kg | Change (Mus musculus [4]): -4% | T/C (Mus musculus [5]): 163% | Change (Mus musculus [6]): -30% | Change (Mus musculus [7]): 2% | selectivity ratio [8]: 8 | Change (Mus musculus [9]): -21% | Change (Mus musculus [10]): -28% | Change (Mus musculus [11]): -31% | Change (Mus musculus [12]): -11% | Change (Mus musculus [13]): -31% | Change (Mus musculus [14]): -37% | Change (Mus musculus [15]): -49%

COC12[C@@H]3N[C@@H]3CN1C1=C(C(=O)C(Nc3cccnc3)=C(C)C1=O)[C@@H]2COC(N)=O (stereo partly drawn)
Change (Mus musculus [16]): -46% | Change (Mus musculus [17]): -41% | E1/2 (Mus musculus [18]): -0.31 | minimal effective dose (Mus musculus [3]): < 0.2 mg/kg | T/C (Mus musculus [5]): 211% | Change (Mus musculus [19]): -14% | Change (Mus musculus [20]): 24% | Change (Mus musculus [21]): -36% | selectivity ratio [8]: > 16 | Change (Mus musculus [22]): -43% | Change (Mus musculus [23]): -24% | Change (Mus musculus [24]): -0.2% | Change (Mus musculus [25]): -42% | Change (Mus musculus [26]): -33%

COC12[C@@H]3N[C@@H]3CN1C1=C(C(=O)C(N3CC3C)=C(C)C1=O)[C@@H]2COC(N)=O (stereo partly drawn)
E1/2 (Mus musculus [18]): -0.32 | Change (Mus musculus [27]): -6% | minimal effective dose (Mus musculus [3]): 0.1 mg/kg | T/C (Mus musculus [5]): 233% | Change (Mus musculus [28]): -24% | Change (Mus musculus [29]): -5% | selectivity ratio [8]: 32 | Change (Mus musculus [30]): 18% | Change (Mus musculus [31]): -39% | Change (Mus musculus [32]): -5% | Change (Mus musculus [33]): -12% | Change (Mus musculus [34]): -37% | Change (Mus musculus [35]): -16% | Change (Mus musculus [36]): -32% | Change (Mus musculus [37]): 3% | Change (Mus musculus [38]): -24% | Change (Mus musculus [39]): -36%

C#CCNC1=C(C)C(=O)C2=C(C1=O)[C@H](COC(N)=O)C1(OC)[C@H]3[C@@H](CN21)N3C (stereo partly drawn)
Change (Mus musculus [40]): -74% | Change (Mus musculus [41]): -84% | Change (Mus musculus [42]): -80% | Change (Mus musculus [43]): -69% | minimal effective dose (Mus musculus [44]): 1.6 mg/kg | selectivity ratio [8]: 16 | T/C (Mus musculus [45]): 300% | Change (Mus musculus [46]): -77% | Change (Mus musculus [47]): -64% | Change (Mus musculus [48]): -67% | Change (Mus musculus [49]): -49% | Change (Mus musculus [50]): -66%
